Source: article PMC9214057 (Acta Pharmaceutica Sinica. B, 2022)
Residues, ends and D or L forms follow the SMILES beside them. *: point of attachment. Cbz = O=C(OCc1ccccc1)*

Experiments:
[1] = tested on: PD-1/NFAT reporter-Jurkat cells; experiment: PD-L1 cell-based assay
[2] = tested on: B16F10 tumor; conditions: 60 mg/kg; cited from earlier work
[3] = tested on: human SCC-3 tumor; conditions: 20 mg/kg; cited from earlier work
[4] = tested on: PD-L1; conditions: cited from earlier work
[5] = tested on: hPD-L1 MC38 cells; experiment: PD-L1 expression and localisation by Western blotting / immunofluorescence; format: cell-based, mouse; conditions: 24 h
Procedure, shortened: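 hPD-L1 MC38 cells were exposed for 24 h. For immunofluorescence, cells on glass-bottom dishes were treated at 1 and 10 μmol/L, fixed, permeabilized, stained overnight with anti-PD-L1, then Alexa Fluor 488 secondary with DAPI, and imaged by confocal microscopy. For Western blotting, whole cells were treated at 0.1–10 μmol/L. Per lane, 60 μg protein was run on 10% SDS-PAGE and transferred to nitrocellulose. Primary antibody was 1:1000 overnight at 4 °C; β-actin or Na/K-ATPase served as loading control. Bands were quantified by densitometry.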

For `COc1nc(OCc2cccc(-c3ccccc3)c2C)ccc1CNCCNC(C)=O` [BMS202], the “concentration required in the T cell activation assay” value [1] is listed as “more than 10 μmol/L”, the “inhibition rate in B16F10 tumor” value [2] is listed as 50.1% and the “inhibition rate in humanized mouse-transplanted human SCC-3 tumor” value [3] is listed as 41%.
In the case of `C[C@@H](O)[C@H](NC(=O)N[C@@H](CC(N)=O)c1nc([C@@H](N)CO)no1)C(=O)O` [CA-170], the “direct binding to PD-L1” value [4] is listed as “no direct binding”.
In the case of `CC(C)C[C@@H](C=O)NC(=O)[C@H](CC(C)C)NC(=O)[C@H](CC(C)C)NC(=O)OCc1ccccc1` [MG132] (Cbz-Leu-Leu-Leu-aldehyde), the “PD-L1 protein expression / distribution” value [5] is reported as “increased”.
With `CCN(CC)CCCC(C)Nc1ccnc2cc(Cl)ccc12` (stereo not drawn) [chloroquine] the “PD-L1 protein expression / distribution” value [5] was “increased”.
